Laboratory results taken from ChEMBL document CHEMBL1144259, “2-Mercaptoimidazoles, a new class of potent CCR2 antagonists” (Bioorg Med Chem Lett, 2005).

Test: Inhibitory activity against MCP-1 induced Calcium flux in […]
Assay type: functional, cell-based
Conditions: Homo sapiens, THP-1
In short: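 THP-1 cells loaded 30 min with 4 µM Fluo-3 AM at 2 million cells/mL (RPMI, 20 mM HEPES, 0.1% BSA, 5 mM probenecid). Washed into HEPES saline with 1.25 mM CaCl2, 2.5 mM probenecid and 0.1% BSA. Plated at 150,000 cells/well, preincubated 20 min with compound, then stimulated with 10^-7 M hMCP-1. FLIPR fluorescence recorded from 10 s before to 2 min after; maximal signal used.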

| SMILES | IC50 [nM] |
| --- | --- |
| CC[C@@H](c1ccc(Cl)c(Cl)c1)n1c(C(N)=O)cnc1S | 39.8 |
| CCC(c1ccc(Cl)c(Cl)c1)n1c(C(=O)OC)cnc1S (stereo not given) | 200 |
| CCC(c1ccc(F)c(F)c1)n1c(C(N)=O)cnc1S (stereo not given) | 501 |
| CCC(c1ccc(C(F)(F)F)c(F)c1)n1c(S)nc(C(=O)OC)c1C(=O)OC (stereo not given) | 20 |
| CC[C@H](c1ccc(F)c(F)c1)n1c(S)nc(C(=O)OC)c1C(=O)OC | 2000 |
| CCC(c1ccc(Cl)cc1)n1c(C(=O)OC)cnc1S (stereo not given) | > 10000 |
| CCC(c1ccc(Cl)c(Cl)c1)n1c(S)nc(C)c1C(=O)OC (stereo not given) | 251 |
| CCC(c1ccccc1Cl)n1c(C(=O)OC)cnc1S (stereo not given) | > 10000 |
| CCC(c1ccc(F)c(F)c1)n1c(S)nc(C(=O)OC)c1C(=O)OC (stereo not given) | 10 |
| CCC(c1ccc(Cl)c(Cl)c1)n1c(C(=O)OC(C)C)cnc1S (stereo not given) | 316 |
| CCC(c1ccc(Cl)c(Cl)c1)n1c(S)nc(C(=O)NC)c1C(=O)NC (stereo not given) | 398 |
| CCC(c1ccc(Cl)c(Cl)c1)n1c(S)nc(C(=O)OC)c1C(=O)OC (stereo not given) | 10 |
| CCOC(=O)c1cnc(S)n1C(CC)c1ccc(F)c(F)c1 (stereo not given) | 316 |
| CCC(c1ccc(F)c(F)c1)n1c(C(=O)OC)cnc1S (stereo not given) | 1260 |
| CC[C@H](c1ccc(Cl)c(Cl)c1)n1c(C(N)=O)cnc1S | 10000 |
| CCC(c1ccc(F)c(F)c1)n1c(C(=O)NC)cnc1S (stereo not given) | 2000 |
| CCC(c1ccc(F)c(C(F)(F)F)c1)n1c(S)nc(C(=O)OC)c1C(=O)OC (stereo not given) | 100 |
| CCC(c1ccc(Cl)c(Cl)c1)n1c(S)nc(C(N)=O)c1C#N (stereo not given) | 126 |
| CCC(c1ccc(Cl)c(Cl)c1)n1c(S)nc(C)c1C(=O)NC (stereo not given) | > 10000 |
| CCC(c1ccc(C(F)(F)F)cc1)n1c(C(=O)OC)cnc1S (stereo not given) | > 10000 |
| CCC(c1ccc(F)c(C(F)(F)F)c1)n1c(C(=O)OC)cnc1S (stereo not given) | 1000 |
| CCC(c1ccc(F)c(F)c1)n1c(C(=O)NCC(C)C)cnc1S (stereo not given) | > 10000 |
| CC[C@@H](c1ccc(F)c(F)c1)n1c(S)nc(C(=O)OC)c1C(=O)OC | 7.94 |
| CCC(c1cc(F)cc(F)c1)n1c(C(=O)OC)cnc1S (stereo not given) | > 10000 |
| CCC(c1ccc(Cl)c(Cl)c1)n1c(C(N)=O)cnc1S (stereo not given) | 50.1 |
| CCC(c1cc(Cl)cc(Cl)c1)n1c(C(=O)OC)cnc1S (stereo not given) | > 10000 |
| CC[C@@H](c1ccc(Cl)c(Cl)c1)n1c(C(=O)OC)cnc1S | 126 |
| CCC(c1ccc(Br)c(Br)c1)n1c(C(=O)OC)cnc1S (stereo not given) | 251 |

| SMILES | IC50 [nM] |
| --- | --- |
| CCC(c1ccc(OC)c(OC)c1)n1c(C(=O)OC)cnc1S (stereo not given) | > 10000 |
| CCC(c1ccc(Cl)c(Cl)c1)n1c(C#N)cnc1S (stereo not given) | 631 |
| CCC(c1ccc(C)c(C)c1)n1c(C(=O)OC)cnc1S (stereo not given) | > 10000 |
| CCC(c1ccc(Cl)c(Cl)c1)n1c(S)nc(C(=O)OC)c1C#N (stereo not given) | 39.8 |
| CCC(c1cccc(Oc2ccccc2)c1)n1c(C(=O)OC)cnc1S (stereo not given) | > 10000 |
| CC[C@H](c1ccc(Cl)c(Cl)c1)n1c(C(=O)OC)cnc1S | 1580 |
| CCC(c1ccc(C(F)(F)F)c(F)c1)n1c(C(=O)OC)cnc1S (stereo not given) | 2000 |
| CCC(c1ccc(Cl)c(Cl)c1)n1c(CO)cnc1S (stereo not given) | > 10000 |
| COC(=O)c1cnc(S)n1C(c1ccc(Cl)c(Cl)c1)c1ccc(Cl)c(Cl)c1 | > 10000 |
| COC(=O)c1cnc(S)n1C(C)c1ccc(Cl)c(Cl)c1 (stereo not given) | 251 |
| CCC(c1ccccc1)n1c(C(=O)OC)cnc1S (stereo not given) | > 10000 |
| CCC(c1ccc(F)c(F)c1)n1c(C(=O)N2CCOCC2)cnc1S (stereo not given) | > 10000 |
| CCC(c1ccc(Cl)c(Cl)c1)n1c(C(=O)NC)cnc1S (stereo not given) | 316 |
| COC(=O)c1cnc(S)n1C(c1ccc(Cl)c(Cl)c1)C1CC1 (stereo not given) | 2000 |
| CCC(c1ccc(F)c(F)c1)n1c(C(=O)N2CCCC2)cnc1S (stereo not given) | > 10000 |
| COC(=O)c1cnc(S)n1C(c1ccc(Cl)c(Cl)c1)C1CCCCC1 (stereo not given) | 10000 |
| COC(=O)c1cnc(S)n1C(c1ccc(Cl)c(Cl)c1)c1cccs1 (stereo not given) | > 10000 |
| CCCC(c1ccc(Cl)c(Cl)c1)n1c(C(=O)OC)cnc1S (stereo not given) | 158 |
| CCC(c1ccc(Cl)c(Cl)c1)n1c(C(=O)O)cnc1S (stereo not given) | > 10000 |
| CCC(c1ccc(F)c(F)c1)n1c(C(=O)N2CCCCC2)cnc1S (stereo not given) | > 10000 |
| COCC(c1ccc(Cl)c(Cl)c1)n1c(C(=O)OC)cnc1S (stereo not given) | 316 |
| CCC(c1ccc(Cl)c(Cl)c1)n1c(S)nc(C(=O)O)c1C(=O)OC (stereo not given) | > 10000 |
| CCCCNC(=O)c1cnc(S)n1C(CC)c1ccc(F)c(F)c1 (stereo not given) | > 10000 |
| CC[C@@H](c1ccc(Cl)c(Cl)c1)n1c(S)nc(C(=O)OC)c1C(=O)OC | 7.94 |
| CCC(c1cccc(Cl)c1)n1c(C(=O)OC)cnc1S (stereo not given) | > 10000 |
| COC(=O)c1cnc(S)n1C(C)(C)c1ccc(Cl)c(Cl)c1 | > 10000 |
| CCC(c1ccc(Cl)c(Cl)c1)n1c(S)nc(C(N)=O)c1C(N)=O (stereo not given) | 63.1 |
